Records with an inconclusive call do not appear.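 The calls were made as follows, unless noted: active = cell viability at or below a set limit in both duplicate runs, the limit being the all-compound median minus 4 SD (cut at about 23% in these data, passing the limit was not always enough); inconclusive = no clear call, values can overlap the other calls; inactive = the rest.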
Key:
[1] = OD615 S. cerevisiae growth inhibition, permissive medium, pilot counter-assay, permissive growth control for S. cerevisiae lifespan shortening project (AID 705;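 active = growth inhibition above 25% in both replicates, a cutoff set 3 SD above the mean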); conditions: OD615, 24 h, at 10 µM, stronger effect = higher value
Summary of the method: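 Material: engineered DeaD yeast; Compound: one dose 10 µM, DMSO 0.25% final; Detection: absorbance (optical density) at 615 nm; Buffer or medium: permissive raffinose/galactose medium; Timing: 24 h exposure, 30 °C.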

[2] = Restrictive medium S. cerevisiae growth inhibition, OD615, pilot screen of yeast lifespan reduction project, restrictive growth control (AID 706;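 active = growth inhibition above a set limit, 3 SD over mean compound inhibition, in both replicates, cut at about 43% in these data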;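 also: modified DeaD lifespan yeast strain shifted to restrictive glucose medium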); conditions: OD615, 48 h, at 10 µM, stronger effect = higher value
Summary of the method: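 Buffer or medium: restrictive glucose medium (CSMM-D); test system: modified S. cerevisiae; doses: single dose of 10 µM compound final, 0.25% DMSO; schedule: 48 h compound exposure at 30 °C; detection: absorbance (optical density) measured at 615 nm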

[3] = viability gain of MRP-1-high H69AR cells under doxorubicin, pilot screen, MRP-1 activator project, CellTiter-Glo, duplicate (AID 807;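 active = viability increase at or above a cutoff of the median across tested compounds plus 3 SD, cut at about 8.5% in these data, passing the limit was not always enough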;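 also: compound pretreatment 18-22 h then 72 h combined with doxorubicin; 0% = doxorubicin alone and 100% = vehicle without doxorubicin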); conditions: H69AR viability with doxorubicin, CellTiter-Glo luminescence; at 10 µM; stronger effect = higher value
[4] = growth suppression of beta-catenin knockout HCT116, pilot screen, human colon tumor cells (AID 823); conditions: CellTiter-Glo, 60 h, at 10 µM, stronger effect = lower value;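 also: 0% = wells killed by 20 µM Hyamine and 100% = untreated DMSO cell wells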
[5] = growth suppression of PTEN-deleted HCT116, pilot screen, cell-based, HCT116 clonal line, CellTiter-Glo (AID 824;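 active = viability at or below 27.92% in each of two runs, the all-compound median minus 4 SD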;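 also: 0% = 20 µM Hyamine control and 100% = vehicle cell control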); conditions: 60 h, at 10 µM, stronger effect = lower value
[6] = inhibitors of the yeast RAM network, pilot screen, dse1pr::URA3 reporter, 5-FOA selection (AID 869;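 active = inhibition over a set limit, the all-compound mean plus 3 SD, in both replicate runs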;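 also: 0% = DMSO wells with no growth and 100% = 10 µM 1-NA-PP1 with full growth; RAM network block rescues cells from 5-FOA so hits raise OD615 growth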); conditions: S. cerevisiae dse1pr::URA3 5-FOA growth, OD615, 2 d; at 10 µM; stronger effect = higher value; strain carries analog-sensitive mutant Cbk1 kinase
[7] = RAM signaling pathway blockade in yeast – S. cerevisiae, Pdr1DBD-CYC8 efflux-inhibited sensitized strain, primary screen (AID 1298;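 active = RAM network inhibition above 8.4% in each of two replicates, 3 SD over the compound average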;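 also: 0% = DMSO untreated cells without growth and 100% = 10 µM 1-NA-PP1 full growth; higher means more yeast growth rescued from 5-FOA killing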); conditions: S. cerevisiae cbk1-as DSE1-URA3 strain, 5-FOA growth OD615, 2 d; at 50 µM; stronger effect = higher value

COC(=O)C1CCN(C(=O)c2ccc(Cl)c(S(=O)(=O)NCc3cccnc3)c2)CC1
inactive: growth inhibition [1] -4.88% | growth inhibition [2] -18.5% | viability increase [3] 0.87% | viability [4] 101% | viability [5] 102% | inhibition [6] 1.32% | RAM network inhibition [7] 2.3%

Cc1cc2cc(CNC(=O)c3ccc(S(=O)(=O)N4CCCCC4)cc3)ccc2n1C
inactive: growth inhibition [1] 14.5% | growth inhibition [2] 11.4% | viability increase [3] -0.91% | viability [4] 97.4% | viability [5] 94.2% | inhibition [6] 1.04% | RAM network inhibition [7] 3.71%

COCCCNC(=O)Cn1cc2c(n1)CCCCC2
inactive: growth inhibition [1] 3.39% | growth inhibition [2] -2.59% | viability increase [3] 0.05% | viability [4] 104% | viability [5] 106% | inhibition [6] -0.6% | RAM network inhibition [7] 4.53%

CC(=O)C1=C(O)C(=O)N(c2nnn(C)n2)C1c1cccs1 (stereo not drawn)
inactive: growth inhibition [1] -9.56% | growth inhibition [2] -6.22% | viability increase [3] -1.76% | viability [4] 107% | viability [5] 95.8% | inhibition [6] 2.02% | RAM network inhibition [7] 0.72%

Cn1nc(-c2ccc(Cl)cc2)c2cc(C(=O)NCc3ccco3)sc21
inactive: growth inhibition [1] -1.08% | growth inhibition [2] -3.58% | viability increase [3] -7.27% | viability [4] 59.6% | viability [5] 47% | inhibition [6] 2.54% | RAM network inhibition [7] 5.89%

CCOC(=O)N1CCc2c(sc(NC(C)=O)c2C(N)=O)C1
inactive: growth inhibition [1] -5.06% | growth inhibition [2] -16.1% | viability increase [3] -1.9% | viability [4] 103% | viability [5] 99.3% | inhibition [6] 1.6% | RAM network inhibition [7] 0.58%

COc1cccc(-c2nc(CS(=O)CC(=O)NC3CCCC3)c(C)o2)c1 (stereo not drawn)
inactive: growth inhibition [1] -7.39% | growth inhibition [2] 1.47% | viability increase [3] -2.4% | viability [4] 90.3% | viability [5] 95.6% | inhibition [6] 1.09% | RAM network inhibition [7] 1.25%

COc1ccc(C(=O)Nc2c(N)nc(SCC(=O)N3CCCCCC3)[nH]c2=O)cc1OC
inactive: growth inhibition [1] -2.35% | growth inhibition [2] -3.33% | viability increase [3] -0.26% | viability [4] 96.8% | viability [5] 102% | inhibition [6] 1.97% | RAM network inhibition [7] 5.94%

CC(C)(C)NCCCCOc1ccc(F)cc1
inactive: growth inhibition [1] 0.455% | growth inhibition [2] -1.1% | viability increase [3] 0.34% | viability [4] 99.3% | viability [5] 101% | inhibition [6] 1.71% | RAM network inhibition [7] 1.66%

C(#Cc1ccc(C#CCN2CCOCC2)cc1)CN1CCOCC1
inactive: growth inhibition [1] -17.1% | growth inhibition [2] -9.67% | viability increase [3] -0.83% | viability [4] 85.8% | viability [5] 87.2% | inhibition [6] 1.15% | RAM network inhibition [7] 3.18%

O=C(O)c1ccc(-n2nnnc2SCc2ccccc2F)cc1
inactive: growth inhibition [1] -13.7% | growth inhibition [2] 6.63% | viability increase [3] 1.71% | viability [4] 105% | viability [5] 102% | inhibition [6] 2.46% | RAM network inhibition [7] 9.03%

COc1c(C)cccc1C(=O)Nc1cc(-c2nn3c(C)nnc3s2)ccc1C
inactive: growth inhibition [1] 13.5% | growth inhibition [2] 37% | viability increase [3] -5.61% | viability [4] 73.9% | viability [5] 64.2% | inhibition [6] 2.07% | RAM network inhibition [7] 7.01%

CCOC(=O)CNC(=O)C(NC(=O)C1CCC(C)CC1)C(C)CC (stereo not drawn)
inactive: growth inhibition [1] 0.975% | growth inhibition [2] -17.8% | viability increase [3] -1.73% | viability [4] 98.8% | viability [5] 98% | inhibition [6] 0.95% | RAM network inhibition [7] 0.93%

Cc1ccc(Cl)cc1NC(=O)COC(=O)C1CCCC1
inactive: growth inhibition [1] -22% | growth inhibition [2] -14.1% | viability increase [3] -0.05% | viability [4] 99.1% | viability [5] 94.4% | inhibition [6] 1.32% | RAM network inhibition [7] 1.69%

O=C(Nc1cnc2ccccc2c1)c1cccnc1
inactive: growth inhibition [1] 4.78% | growth inhibition [2] 0.625% | viability increase [3] -7.98% | viability [4] 103% | viability [5] 103% | inhibition [6] 1.74% | RAM network inhibition [7] -0.15%

COc1ccc(C2C/C(=N\O)C(C)(C)O2)cc1 (stereo not drawn)
inactive: growth inhibition [1] -16.5% | growth inhibition [2] -4.77% | viability increase [3] -0.83% | viability [4] 97.1% | viability [5] 93.7% | inhibition [6] 1.06% | RAM network inhibition [7] 3.9%

c1ccc(Sc2nc(N3CCCCC3)nc(N3CCCCC3)n2)nc1
inactive: growth inhibition [1] 4.63% | growth inhibition [2] -1.59% | viability increase [3] 0.32% | viability [4] 89.3% | viability [5] 86.5% | inhibition [6] 0.735% | RAM network inhibition [7] 4.97%

COc1cc(O)c(NC(C)=O)c2nonc12
inactive: growth inhibition [1] -5.37% | growth inhibition [2] 5.21% | viability increase [3] 0% | viability [4] 101% | viability [5] 107% | inhibition [6] -0.845% | RAM network inhibition [7] -1.46%

N#CCC(=O)Nc1sc2c(c1C(N)=O)CCCC2
inactive: growth inhibition [1] -12.7% | growth inhibition [2] -7.35% | viability increase [3] -1.93% | viability [4] 97.5% | viability [5] 99.9% | inhibition [6] 3.18% | RAM network inhibition [7] 0.67%

O=C1c2ccccc2C(=O)C1c1ccncc1
inactive: growth inhibition [1] 4.93% | growth inhibition [2] -1.51% | viability increase [3] -1.88% | viability [4] 92.6% | viability [5] 91.3% | inhibition [6] 0.79% | RAM network inhibition [7] -0.62%

COc1cccc(C2CC(c3ccc(C(C)C)cc3)n3nc(N)nc3N2)c1 (stereo not drawn)
inactive: growth inhibition [1] -2.39% | growth inhibition [2] 3.09% | viability increase [3] 0.91% | viability [4] 97.1% | viability [5] 95.7% | inhibition [6] 1.5% | RAM network inhibition [7] 3.94%

CCSC1=C(C#N)C(c2ccc(C)s2)CC(=O)N1 (stereo not drawn)
inactive: growth inhibition [1] -16.1% | growth inhibition [2] -6.45% | viability increase [3] -0.29% | viability [4] 95.8% | viability [5] 94.1% | inhibition [6] 0.425% | RAM network inhibition [7] 0.57%

C=CCn1c(=N)n(CC(O)COc2ccc(OC)cc2)c2ccccc21 (stereo not drawn)
inactive: growth inhibition [1] -10.9% | growth inhibition [2] 1.67% | viability increase [3] -4.96% | viability [4] 64.8% | viability [5] 69% | inhibition [6] -0.445% | RAM network inhibition [7] -0.51%

Cc1cc2nc(-c3cccc(NC(=O)c4ccc(Br)o4)c3C)oc2cc1C
inactive: growth inhibition [1] -0.715% | growth inhibition [2] -9.59% | viability increase [3] 3.53% | viability [4] 87% | viability [5] 84.2% | inhibition [6] 2.33% | RAM network inhibition [7] 2.65%
